Results on six compounds are retold here after ChEMBL document CHEMBL4433221, “Novel Sustainable-by-Design HDAC Inhibitors for the Treatment of Alzheimer's Disease” (ACS Med Chem Lett, 2019).

The Papp is a coefficient for how fast a substance crosses the barrier. As a reminder, the inhibition is the percentage by which the read-out fell short of the control.

Calls of active or inactive are those of the source. The calls are words filed in the database; no cut-off is given here.

A short description of series [1]: Permeability of the compound at pH 7.4 PBS buffer at 100 uM measured upto 6 hrs by PAMPA-BBB assay. In general terms: In PAMPA a lipid-coated filter parts donor from acceptor wells.
The target in series [2] is Histone deacetylase 1 (Homo sapiens, UniProt Q13547). Briefly: Inhibition of human recombinant HDAC1 at 10 uM using ZMAL (Z-(Ac)Lys-AMC fluorogenic substrate incubated for 90 mins by fluorescence method.
Series [3] concerns the target T1, Protein deacetylase HDAC6 (Homo sapiens) (UniProt Q9UBN7).
T1 sequence (whole entry): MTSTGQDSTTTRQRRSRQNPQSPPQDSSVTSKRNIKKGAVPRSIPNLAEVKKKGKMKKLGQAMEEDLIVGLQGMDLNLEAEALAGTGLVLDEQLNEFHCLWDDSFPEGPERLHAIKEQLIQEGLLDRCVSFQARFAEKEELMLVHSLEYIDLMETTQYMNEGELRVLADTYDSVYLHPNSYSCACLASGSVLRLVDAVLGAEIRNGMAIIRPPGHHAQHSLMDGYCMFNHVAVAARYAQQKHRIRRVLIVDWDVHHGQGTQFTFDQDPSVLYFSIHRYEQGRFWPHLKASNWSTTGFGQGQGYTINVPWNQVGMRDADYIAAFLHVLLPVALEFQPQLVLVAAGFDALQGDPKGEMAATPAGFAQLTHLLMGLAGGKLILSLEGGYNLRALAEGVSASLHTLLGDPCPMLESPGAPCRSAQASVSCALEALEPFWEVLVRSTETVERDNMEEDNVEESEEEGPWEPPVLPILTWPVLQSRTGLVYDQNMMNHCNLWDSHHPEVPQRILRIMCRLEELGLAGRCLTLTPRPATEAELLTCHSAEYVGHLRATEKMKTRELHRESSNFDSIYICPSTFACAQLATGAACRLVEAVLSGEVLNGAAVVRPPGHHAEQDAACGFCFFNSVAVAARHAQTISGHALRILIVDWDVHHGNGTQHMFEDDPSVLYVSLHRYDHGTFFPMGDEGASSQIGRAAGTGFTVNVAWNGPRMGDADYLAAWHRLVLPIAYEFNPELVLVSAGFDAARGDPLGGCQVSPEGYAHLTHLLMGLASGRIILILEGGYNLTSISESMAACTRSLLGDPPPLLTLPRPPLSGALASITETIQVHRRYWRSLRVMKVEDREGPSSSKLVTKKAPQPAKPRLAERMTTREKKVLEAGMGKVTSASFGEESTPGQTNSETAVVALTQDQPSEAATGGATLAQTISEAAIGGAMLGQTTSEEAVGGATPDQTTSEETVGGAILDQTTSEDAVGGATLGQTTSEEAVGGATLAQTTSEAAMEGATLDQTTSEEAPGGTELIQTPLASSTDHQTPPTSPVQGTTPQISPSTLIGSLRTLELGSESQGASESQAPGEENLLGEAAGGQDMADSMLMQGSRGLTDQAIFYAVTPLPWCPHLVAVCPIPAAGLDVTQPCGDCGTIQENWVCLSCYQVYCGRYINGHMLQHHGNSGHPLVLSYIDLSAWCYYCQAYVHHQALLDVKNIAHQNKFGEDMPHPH
Briefly: Inhibition of human recombinant HDAC6 at 10 uM using ZMAL (Z-(Ac)Lys-AMC fluorogenic substrate incubated for 90 mins by fluorescence method.

Series [4] is described as follows: Neurotoxicity against rat CGN cells assessed as cell viability at 25 uM incubated for 24 hrs by MTT assay. The series is classed as toxicity, cell-based. Particulars: read-out: Activity. In a few lines: (§1)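 Primary rat cerebellar granule neuron cultures were exposed for 24 h to 5, 25 or 50 μM. Viability was measured by MTT and expressed as percentage of untreated controls, as mean ± SE of at least three experiments, each run in triplicate.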
For orientation: Tetrazolium assays rely on reduction of a dye to a coloured formazan, in cell work by metabolically active cells.

Series [5] is described as follows: Neurotoxicity against rat CGN cells assessed as cell viability at 50 uM incubated for 24 hrs by MTT assay. The series is classed as toxicity, cell-based. Particulars: read-out: Activity. In a few lines: as §1
The species named for series [6] is Rattus norvegicus. Briefly: Neuroprotective activity against low serum/K+ deprivation-induced toxicity in rat CGN cells assessed as increase in cell viability at 5 to 25 uM pre-treated for 6 hrs followed by 24 hrs co-treatment with serum/K+ starvation and measured after 24 hrs by MTT assay. The series is classed as functional, cell-based. In a few lines:
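Primary rat cerebellar granule neurons were pretreated for 6 h, then cotreated for 24 h under low-serum and K+ deprivation to induce death. Viability was compared with control and deprivation-only conditions, with tacrine as reference compound.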

Series [7] has as its system N9. Briefly: Immunomodulatory activity in mouse N9 cells assessed as increase in LPS-induced MRC1 expression at 5 to 25 uM incubated for 24 hrs by Western blot analysis. Type of series: functional, cell-based. The procedure, abridged:
(§2)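 N9 mouse microglial cells stimulated with LPS (100 ng/mL) and treated at 5 and 25 μM. iNOS and MRC1 levels were read by Western blot with GAPDH as loading control. Densitometry is expressed as percentage of LPS-only cells, as mean ± SE of three independent experiments.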
A general note: A western blot detects proteins with antibodies after separation by electrophoresis.

For series [8], the system named is N9. Briefly: Immunomodulatory activity in mouse N9 cells assessed as reduction in LPS-induced iNOS expression at 5 to 25 uM incubated for 24 hrs by Western blot analysis. The series is classed as functional, cell-based. In a few lines:
as §2

Chain of Histone deacetylase 1 (Q13547 whole entry): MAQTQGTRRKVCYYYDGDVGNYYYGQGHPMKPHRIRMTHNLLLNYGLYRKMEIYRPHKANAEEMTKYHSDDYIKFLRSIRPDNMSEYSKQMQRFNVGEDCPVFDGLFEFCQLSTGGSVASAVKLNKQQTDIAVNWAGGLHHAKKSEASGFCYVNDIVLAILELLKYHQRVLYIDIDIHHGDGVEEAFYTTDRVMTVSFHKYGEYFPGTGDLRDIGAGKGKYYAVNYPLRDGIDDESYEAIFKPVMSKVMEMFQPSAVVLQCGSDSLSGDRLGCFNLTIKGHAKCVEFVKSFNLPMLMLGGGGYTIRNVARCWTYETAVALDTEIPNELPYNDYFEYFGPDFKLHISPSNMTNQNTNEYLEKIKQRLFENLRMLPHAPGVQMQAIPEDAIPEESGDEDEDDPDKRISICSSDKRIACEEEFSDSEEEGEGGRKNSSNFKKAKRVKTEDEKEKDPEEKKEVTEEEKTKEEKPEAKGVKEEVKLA

`Nc1c2c(nc3ccccc13)CCCC2` [TACRINE] showed a Papp at 6 h, 100 µM in series [1] of 3.75 ×10⁻⁶ cm/s.

For `CO/N=C(\C(=O)N[C@@H]1C(=O)N2C(C(=O)O)=C(COC(N)=O)CS[C@H]12)c1ccco1` [CEFUROXIME], in series [1], the Papp at 6 h, 100 µM was determined as 2.7 ×10⁻⁶ cm/s. Take `CN(C)CCCN1c2ccccc2Sc2ccc(Cl)cc21` [CHLORPROMAZINE]: in series [1], the Papp at 6 h, 100 µM was 5.1 ×10⁻⁶ cm/s. Consider `COc1cccc(CCCCCCCC(=O)O)c1`, for which the inhibition in series [2] and in series [3] was less than 15% in each case.

For the compound `CCCCCCCCCCCCCCCc1cccc(O)c1`, the Papp at 6 h, 100 µM in series [1] amounted to 3.1 ×10⁻⁶ cm/s.

With `O=C(CCCCCCC(=O)Nc1ccccc1)NO` [VORINOSTAT], the viability at 24 h, 25 µM in series [4] is 70%. Besides, in series [5], the viability at 24 h, 50 µM is 52%. Also, the outcome in series [6] and in series [7] was inactive. In addition, the outcome in series [8] was Active.
